# Test system: Jurkat cells
# Test: Apoptotic protection assay
# Assay type: cell-based
# Settings: 20 µM inhibitor for 3 h before 10 ng/mL MegaFasL, CellTiter-Glo
# In short: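 Jurkat A3 cells were grown near confluence (10% FBS, pen/strep/glutamine, 37 °C, 5% CO2), resuspended in fresh medium, and plated at 10,000 cells/well. They were then given test compound (20 µM, or a concentration series with 30 min pretreatment) or DMSO vehicle, for set times before or after 10 ng/mL MegaFasL. Viability was read by CellTiter-Glo 3 h after induction.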
substance,measurement,value
Z-D^ME^MVD^M-FMK [0^M],protection from extrinsic apoptosis (cellular viability),able to preserve cellular viability
